Structures are written as SMILES. Peptide text beside a SMILES is read from it. * marks the point of attachment. Propionyl = CCC(=O)*

Test [1] concerns the target T1, human NMUR2 (Homo sapiens, UniProt Q9GZQ4). The test is described as follows: Competitive radioligand binding assay with [^125I]NMU-8.
The target of test [2] is T1, human NMUR2. The experiment in a line: Functional in vitro FLIPR calcium mobilization assay. In kind it is cell-based. The conditions noted are these: SD. A digest of the protocol: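 Recombinant Chem-1 cells overexpressing full-length human NMUR2, grown in DMEM/10% FBS with selection, seeded at 5×10^5 cells/mL 16 h before assay. Loaded with Calcium 6 dye plus 2 mM probenecid for 60 min at 37 °C. Fractions given as 12-point 1:3 dilutions in HBSS/20 mM Hepes/0.1% BSA, final 1.1 μM–[…]. Read by FLIPR at 0.5 Hz as peak minus baseline fluorescence; Hill fit, mean ± standard deviation of two experiments.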
Background: Calcium assays in cells follow changes in intracellular calcium, usually with a dye or a luminescent sensor.

T1 sequence (Q9GZQ4 whole entry): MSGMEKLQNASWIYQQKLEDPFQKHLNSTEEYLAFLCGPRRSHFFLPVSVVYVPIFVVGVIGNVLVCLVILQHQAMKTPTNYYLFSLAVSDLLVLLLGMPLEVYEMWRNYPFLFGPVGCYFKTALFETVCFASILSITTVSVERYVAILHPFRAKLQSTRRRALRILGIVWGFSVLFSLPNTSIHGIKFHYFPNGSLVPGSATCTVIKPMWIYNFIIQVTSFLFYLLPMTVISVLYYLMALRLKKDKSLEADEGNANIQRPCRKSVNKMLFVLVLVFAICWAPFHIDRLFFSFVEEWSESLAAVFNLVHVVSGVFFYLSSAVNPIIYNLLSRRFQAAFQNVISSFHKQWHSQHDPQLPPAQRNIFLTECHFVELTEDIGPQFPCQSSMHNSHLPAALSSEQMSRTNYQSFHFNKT

For `CCC(=O)N[C@H](C(=O)N[C@@H](CC(C)C)C(=O)N[C@@H](CCC(N)=O)C(=O)N[C@@H](CCCNC(=N)N)C(=O)NCC(=O)N[C@@H](CO)C(=O)NCC(=O)N[C@H](C(=O)N[C@@H](C)C(=O)N[C@@H](C)C(=O)N[C@H](C(=O)N[C@@H](CC(=O)O)C(=O)N[C@@H](Cc1ccccc1)C(=O)N[C@H](C(=O)N[C@@H](CCCCN)C(=O)N[C@@H](CCCCN)C(=O)N[C@@H](CC(=O)O)C(=O)N[C@@H](Cc1c[nH]cn1)C(=O)N[C@H](C(=O)N[C@@H](C)C(=O)N[C@H](C(=O)N[C@@H](Cc1c[nH]c2ccccc12)C(=O)NCC(=O)N[C@@H](CCCNC(=N)N)C(=O)N1CCC[C@H]1C(=O)N[C@@H](Cc1ccccc1)C(=O)N[C@@H](Cc1ccccc1)C(=O)N[C@@H](CC(C)C)C(=O)N[C@@H](Cc1ccccc1)C(=O)N[C@@H](CCCNC(=N)N)C(=O)N1CCC[C@H]1C(=O)N[C@@H](CCCNC(=N)N)C(=O)N[C@@H](CC(N)=O)C(N)=O)[C@@H](C)O)[C@@H](C)O)[C@@H](C)O)C(C)C)[C@@H](C)O)[C@@H](C)CC` [fraction c] (Propionyl-ILQRGSGTAAVDFTKKDHTATWGRPFFLFRPRN-NH2), in test [1], the IC50 (as a rule, the concentration that gives 50% inhibition) is 2.19 nM. In addition, the half-maximal effective concentration (EC50) (commonly the concentration that produces a half-maximal response) in test [2] is 1.02 nM.

Values taken from article PMC9851027 (ACS Omega, 2023).
